The species named for assay [1] is Cavia porcellus. Nature of the assay: Negative inotropic activity in guinea pig left atrium at 50 uM. It counts as functional, Cardiac atrium. In a few lines:
(§1)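 Guinea-pig left atria driven at 1 Hz (0.6-0.8 ms pulses, about 50% threshold voltage) in PSS, 35 °C, pH 7.4, 95% O2/5% CO2. Isometric tension recorded. Cumulative concentrations 0.01-100 μM in DMSO (≤0.3%), each to steady state. Percent decrease in developed tension, n = 4-6. EC50 by Probit analysis.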

The species entered for assay [2] is Cavia porcellus. Nature of the assay: Vasorelaxant activity assessed as inhibition of calcium-induced contraction of potassium ion-depolarized guinea pig aortic strips at 50 uM. The format is functional, Aorta. Set-up: scale not given: the % may be the effect or the level left. In a few lines: (§2)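 Helicoidal guinea-pig aortic strips in aerated PSS at 35 °C, contracted with 80 mM KCl (K+ substituted for Na+). At plateau (about 45 min), compounds added cumulatively at 0.1-500 μM in DMSO vehicle. Relaxation measured isometrically. IC50 by Probit analysis, n = 6-8.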

For assay [3], the species on record is Cavia porcellus. Nature of the assay: Negative inotropic activity in guinea pig left atrium. The conditions noted are these: Cardiac atrium. The format is functional. Put shortly: as §1
The species entered for assay [4] is Cavia porcellus. Nature of the assay: Cardiac activity in guinea pig heart measured as decrease in heart rate at 1 uM by ECG relative to control. It counts as functional. Set-up: scale not given: the % may be the effect or the level left. Put shortly:
(§3)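 Langendorff-perfused isolated hearts from female guinea-pigs (300-400 g). Compounds given cumulatively at 0.001-1 μM, each step held to steady state (about 30 min). Read-outs: surface ECG (PR interval, heart rate), intraventricular balloon +(dP/dt)max and coronary perfusion pressure. Results given as percent change from basal at 1 μM, mean ± SEM.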

For assay [5], the species on record is Cavia porcellus. The assay can be described thus: Cardiac activity in guinea pig heart measured as prolongation of atrioventricular conduction time at 1 uM relative to control. It counts as functional. In a few lines:
as §3

For assay [6], the species on record is Cavia porcellus. The assay can be described thus: Antagonist activity against calcium channel assessed as inhibition of carbachol-induced tonic contraction of guinea pig ileum longitudinal smooth muscle. It counts as functional. In a few lines:
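Guinea-pig ileum longitudinal smooth muscle segments (2 cm), 300-400 mg resting tension, 37 °C, oxygenated Hepes-buffered PSS at pH 7.4, equilibrated 1 h. Two control carbachol curves run 30 min apart. Test agent (10 μM) added 30 min before the carbachol curve. Isometric inhibition expressed as percent of control.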

Assay [7] is filed under the species Cavia porcellus. The assay can be described thus: Negative inotropic activity in guinea pig left ventricular papillary muscle at 1 uM. The format is functional, Muscle tissue.
For assay [8], the species on record is Cavia porcellus. The assay can be described thus: Cardiac activity in guinea pig heart measured as decrease in coronary perfusion pressure at 1 uM relative to control. The format is functional. Put shortly: as §3
The species entered for assay [9] is Cavia porcellus. Nature of the assay: Negative chronotropic activity in guinea pig right atrium at 10 uM. It counts as functional, Cardiac atrium. In a few lines: (§4)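 Spontaneously beating guinea-pig right atria in PSS, 35 °C, pH 7.4, 95% O2/5% CO2. Cumulative concentrations 0.01-100 μM in DMSO (≤0.3% in bath), each to steady state. Rate decrease taken as percent of control (pretreatment 170-195 beats/min), n = 6-8. EC30 by Probit analysis.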

Assay [10] is filed under the species Cavia porcellus. The assay can be described thus: Antagonist activity against calcium channel assessed as inhibition of calcium-induced contraction of potassium ion-depolarized guinea pig ileum longitudinal smooth muscle. It counts as functional. In a few lines: (§5)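 Guinea-pig ileum longitudinal smooth muscle segments (2 cm) held at 300-400 mg resting tension, 37 °C, in oxygenated (100% O2) Hepes-buffered PSS at pH 7.4. Isometric contraction recorded. Inhibition expressed as percentage of control. Probit log concentration–response analysis, n = 6-8.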

Assay [11] is filed under the species Cavia porcellus. Nature of the assay: Cardiac activity in guinea pig heart measured as decrease in left ventricular pressure at 1 uM relative to control. The format is functional. Set-up: scale not given: the % may be the effect or the level left. In a few lines:
as §3

The species named for assay [12] is Cavia porcellus. The assay can be described thus: Antagonist activity against calcium channel assessed as inhibition of calcium-induced contraction of potassium ion-depolarized guinea pig ileum longitudinal smooth muscle at 100 uM. It counts as functional. Set-up: scale not given: the % may be the effect or the level left. Put shortly:
as §5

For assay [13], the species on record is Cavia porcellus. The assay can be described thus: Negative inotropic activity in guinea pig left ventricular papillary muscle. It counts as functional. Particulars: Muscle tissue.
Assay [14] deals with T1, Voltage-dependent L-type calcium channel subunit alpha-1C (Rattus norvegicus, UniProt P22002). The assay can be described thus: Inhibition of [3H]diltiazem binding to Sprague-Dawley rat cardiomyocytes at 100 uM relative to control. The conditions noted are these: read-out: Activity. In a few lines: (§6)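 Cardiomyocytes from male Sprague-Dawley rats, isolated by Langendorff perfusion and stored frozen (200 μg per tube). Incubated with 5 nM [3H]diltiazem and test ligand (0.1 nM-100 μM) in 50 mM Tris pH 7.4, 25 °C, 90 min. Bound ligand separated by filtration. Nonspecific binding with 100 μM diltiazem. Triplicates. pIC50 from sigmoidal fit; Ki by Cheng-Prusoff.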
T1 sequence (P22002 whole entry, the tested form may be a part): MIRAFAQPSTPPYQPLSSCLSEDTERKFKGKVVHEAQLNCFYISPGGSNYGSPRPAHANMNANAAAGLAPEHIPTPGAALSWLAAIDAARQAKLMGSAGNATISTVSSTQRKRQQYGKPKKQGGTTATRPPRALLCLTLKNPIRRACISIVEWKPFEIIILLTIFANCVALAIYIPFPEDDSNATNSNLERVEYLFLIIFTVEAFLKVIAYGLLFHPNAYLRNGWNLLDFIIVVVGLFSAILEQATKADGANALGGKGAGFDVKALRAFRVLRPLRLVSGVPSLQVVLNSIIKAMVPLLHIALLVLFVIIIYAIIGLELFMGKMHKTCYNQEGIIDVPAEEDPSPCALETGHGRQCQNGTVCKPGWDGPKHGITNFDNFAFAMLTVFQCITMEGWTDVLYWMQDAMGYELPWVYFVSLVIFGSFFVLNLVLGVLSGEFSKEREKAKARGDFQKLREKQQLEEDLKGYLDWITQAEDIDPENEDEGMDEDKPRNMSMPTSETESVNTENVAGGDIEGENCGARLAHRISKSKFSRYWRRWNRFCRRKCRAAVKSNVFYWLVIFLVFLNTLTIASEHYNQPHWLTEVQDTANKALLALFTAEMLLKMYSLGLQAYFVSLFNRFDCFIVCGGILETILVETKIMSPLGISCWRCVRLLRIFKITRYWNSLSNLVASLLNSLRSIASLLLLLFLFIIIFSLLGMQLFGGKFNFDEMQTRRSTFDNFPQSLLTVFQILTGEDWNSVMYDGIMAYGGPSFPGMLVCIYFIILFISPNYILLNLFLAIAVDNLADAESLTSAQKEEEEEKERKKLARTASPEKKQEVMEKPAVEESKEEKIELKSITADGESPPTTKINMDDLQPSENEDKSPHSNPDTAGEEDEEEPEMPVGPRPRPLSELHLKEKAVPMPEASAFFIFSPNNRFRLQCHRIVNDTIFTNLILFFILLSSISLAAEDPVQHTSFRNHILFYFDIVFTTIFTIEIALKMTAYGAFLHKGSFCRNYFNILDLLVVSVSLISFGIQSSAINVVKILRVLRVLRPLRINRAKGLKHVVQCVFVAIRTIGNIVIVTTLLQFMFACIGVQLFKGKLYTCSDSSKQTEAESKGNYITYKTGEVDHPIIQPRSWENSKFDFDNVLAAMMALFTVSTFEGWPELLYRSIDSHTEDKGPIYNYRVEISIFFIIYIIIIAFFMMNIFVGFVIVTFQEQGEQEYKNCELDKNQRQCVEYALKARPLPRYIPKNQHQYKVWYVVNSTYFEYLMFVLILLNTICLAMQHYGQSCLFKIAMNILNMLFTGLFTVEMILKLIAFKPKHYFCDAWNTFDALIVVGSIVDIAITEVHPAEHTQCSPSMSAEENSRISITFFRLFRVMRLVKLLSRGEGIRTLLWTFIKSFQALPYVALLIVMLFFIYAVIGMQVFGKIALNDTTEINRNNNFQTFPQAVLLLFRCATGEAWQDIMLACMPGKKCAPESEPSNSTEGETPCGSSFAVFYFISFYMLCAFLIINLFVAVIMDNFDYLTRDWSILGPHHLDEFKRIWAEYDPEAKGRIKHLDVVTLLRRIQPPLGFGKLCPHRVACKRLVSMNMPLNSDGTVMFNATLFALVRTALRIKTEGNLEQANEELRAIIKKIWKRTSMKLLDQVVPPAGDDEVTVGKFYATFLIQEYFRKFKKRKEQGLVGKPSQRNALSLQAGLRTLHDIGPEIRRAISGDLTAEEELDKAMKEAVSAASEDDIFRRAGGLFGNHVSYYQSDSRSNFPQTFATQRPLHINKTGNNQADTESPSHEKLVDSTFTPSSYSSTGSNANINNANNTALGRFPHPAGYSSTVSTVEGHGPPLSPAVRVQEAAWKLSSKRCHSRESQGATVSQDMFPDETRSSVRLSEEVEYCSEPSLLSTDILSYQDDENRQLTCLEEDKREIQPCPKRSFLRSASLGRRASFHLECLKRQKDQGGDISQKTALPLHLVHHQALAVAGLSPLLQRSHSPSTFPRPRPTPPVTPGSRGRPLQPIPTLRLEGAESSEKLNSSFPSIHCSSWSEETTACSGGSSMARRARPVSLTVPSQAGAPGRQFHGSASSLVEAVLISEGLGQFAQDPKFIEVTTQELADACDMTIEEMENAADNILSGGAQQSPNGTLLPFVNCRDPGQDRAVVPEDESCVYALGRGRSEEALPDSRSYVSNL

Assay [15] is filed under the species Cavia porcellus. The assay can be described thus: Negative chronotropic activity in guinea pig right atrium at 50 uM. The format is functional, Cardiac atrium. In a few lines: as §4
The species entered for assay [16] is Cavia porcellus. Nature of the assay: Negative inotropic activity in guinea pig left ventricular papillary muscle at 50 uM. It counts as functional, Muscle tissue.
The species entered for assay [17] is Cavia porcellus. The assay can be described thus: Negative chronotropic activity in guinea pig right atrium. The format is functional. The conditions noted are these: Cardiac atrium. Put shortly: as §4
Assay [18] deals with T1, Voltage-dependent L-type calcium channel subunit alpha-1C. Nature of the assay: Inhibition of [3H]diltiazem binding to Sprague-Dawley rat cardiomyocytes. Put shortly:
as §6

The species named for assay [19] is Cavia porcellus. The assay can be described thus: Vasorelaxant activity assessed as inhibition of calcium-induced contraction of potassium ion-depolarized guinea pig aortic strips at 100 uM. It counts as functional, Aorta. Set-up: scale not given: the % may be the effect or the level left. In a few lines: as §2
The species named for assay [20] is Cavia porcellus. The assay can be described thus: Antagonist activity against calcium channel assessed as inhibition of calcium-induced contraction of potassium ion-depolarized guinea pig ileum longitudinal smooth muscle at 50 uM. It counts as functional. Set-up: scale not given: the % may be the effect or the level left. Put shortly: as §5
For assay [21], the species on record is Cavia porcellus. Nature of the assay: Negative inotropic activity in guinea pig left atrium at 1 uM. The format is functional, Cardiac atrium. In a few lines: as §1
The species entered for assay [22] is Cavia porcellus. Nature of the assay: Vasorelaxant activity assessed as inhibition of calcium-induced contraction of potassium ion-depolarized guinea pig aortic strips. The format is functional. The conditions noted are these: Aorta. In a few lines: as §2
The species named for assay [23] is Cavia porcellus. Nature of the assay: Negative inotropic activity in guinea pig left atrium at 10 uM. It counts as functional, Cardiac atrium. In a few lines:
as §1

For assay [24], the species on record is Cavia porcellus. The assay can be described thus: Negative inotropic activity in guinea pig left atrium at 100 uM. The format is functional, Cardiac atrium. Particulars: in the assay text read “50 uM” for “100 uM”. In a few lines: as §1
The species entered for assay [25] is Cavia porcellus. Nature of the assay: Negative inotropic activity in guinea pig left ventricular papillary muscle at 10 uM. The format is functional, Muscle tissue.
For assay [26], the species on record is Cavia porcellus. The assay can be described thus: Antagonist activity against calcium channel assessed as inhibition of calcium-induced contraction of potassium ion-depolarized guinea pig ileum longitudinal smooth muscle at 10 uM. It counts as functional. Set-up: scale not given: the % may be the effect or the level left. In a few lines: as §5
The species named for assay [27] is Cavia porcellus. The assay can be described thus: Cardiac activity in guinea pig heart measured as increase in coronary perfusion pressure at 1 uM relative to control. The format is functional. Put shortly:
as §3

In assay [28] the target is T1, Voltage-dependent L-type calcium channel subunit alpha-1C. The assay can be described thus: Inhibition of [3H]diltiazem binding to Sprague-Dawley rat cardiomyocytes at 10 nM relative to control. The conditions noted are these: read-out: Activity. Put shortly: as §6
Assay [29] is filed under the species Cavia porcellus. Nature of the assay: Negative inotropic activity in guinea pig left atrium at 5 uM. It counts as functional, Cardiac atrium. In a few lines: as §1
For assay [30], the species on record is Cavia porcellus. The assay can be described thus: Antagonist activity against calcium channel assessed as inhibition of calcium-induced contraction of potassium ion-depolarized guinea pig ileum longitudinal smooth muscle at 500 uM. The format is functional. Set-up: scale not given: the % may be the effect or the level left. In a few lines: as §5
The species entered for assay [31] is Cavia porcellus. The assay can be described thus: Negative chronotropic activity in guinea pig right atrium at 5 uM. It counts as functional, Cardiac atrium. In a few lines:
as §4

For assay [32], the species on record is Cavia porcellus. The assay can be described thus: Negative inotropic activity in guinea pig left atrium at 500 uM. The format is functional, Cardiac atrium.
The species entered for assay [33] is Cavia porcellus. The assay can be described thus: Negative chronotropic activity in guinea pig right atrium at 100 uM. The format is functional, Cardiac atrium. Particulars: in the assay text read “50 uM” for “100 uM”. In a few lines: as §4

From ChEMBL document CHEMBL1146021, “Calcium channel antagonists discovered by a multidisciplinary approach” (J Med Chem, 2006) come the findings set out here.

pEC50, pIC50, pKi: −log10 of the molar value. Activity calls are given as the source filed them.

`COC(=O)c1c(-c2c(Cl)cccc2Cl)noc1C`: the Activity in assay [1] was found to be 84%; in [2], 30%; in assay [4], 4%; in assay [5] it was 14%; in assay [7], 87%; in assay [9], 13%. The Activity in assay [11] is given as 31%; in assay [12], 99%. The negative logarithm of the EC50 (pEC50) is 6.04 in assay [3], 5.18 in [10] and 7.44 in assay [13]. Besides, the pIC50 in assay [6] was 4.47. In addition, the outcome in [8] was inactive. In addition, the inhibition at 100 µM in [14] is 59.6%.

As to `O=S(=O)(c1ccc(Cl)cc1)N(C1CCNCC1)C1CC1`, the Activity in assay [1] is on record as 76%; in assay [15], 64%; in assay [4], 12%; in assay [16], 78%; in [19], 19%; in assay [8] it was 13%. Besides, the figures for the Activity in [20] and in assay [11] were 89% and 12%, respectively. The negative-log EC50 (pEC50) in assay [3] is 6.50; in assay [10], 4.85; in [13], 4.99. For the same compound, in assay [17], the 30% effect concentration (EC30) turned out to be 480 nM. In addition, the negative logarithm of the Ki (pKi) in [18] is 5.52. Besides, the outcome in assay [5] was inactive. For the same compound, the negative-log IC50 (pIC50) in assay [6] was 4.46.

`CCO[C@@]1(c2ccc(Br)cc2)SC=C(C)n2c1noc2=O`: the figures for the Activity in assay [15], in assay [19] and in assay [21] were 15%, 7% and 47%, respectively.

`CSC1=NCCCN1S(=O)(=O)c1ccc(Cl)cc1` had a negative-log EC50 (pEC50) in assay [3] of 5.88. The Activity in [19] worked out at 57%; in assay [9] it was 5%; in [23], 92%. Also, in assay [22], the negative-log IC50 (pIC50) was 4.60.

For the compound `C=CCN(CC=C)S(=O)(=O)c1ccc(Cl)cc1`, the negative-log EC50 (pEC50) in assay [3] was 5.93. For the same compound, the Activity in assay [19] stood at 42%; in [9], 6%; in [24] it was 98%.

For `O=S(=O)(c1ccc(Cl)cc1)N1CCC[C@@H]1c1cccs1`, the negative logarithm of the EC50 (pEC50) is 6.51 in assay [3], 5.93 in assay [10] and 5.86 in assay [13]. Moreover, the Activity in assay [25] was found to be 93%; in [26] it was 90%; in assay [19], 74%; in assay [5], 20%; in [27], 17%; in assay [9], 4%. For the same compound, the Activity in assay [11] is 6%; in assay [29], 84%. The result in assay [4] was inactive. Also, the values for the pIC50 in assay [6] and in assay [22] were 5.09 and 5.25, respectively. Also, the inhibition at 0.01 µM in [28] is -24.8%.

In the case of `Cc1snc(S(=O)(=O)Cc2c(F)cccc2Cl)c1C#N`, the Activity in [1] came to 80%; in assay [15] it was 22%; in [19], 23%. Moreover, in assay [3], the pEC50 is 5.64.

As for `CC(=O)c1ccccc1N1C(=O)CSCC1=O`, the Activity in assay [1] was determined as 61%; in assay [15], 3%; in assay [2], 5%; in [25], 89%; in [4], 14%; in assay [5], 15%. The Activity is reported as 6% in assay [8], 17% in assay [11] and 55% in assay [30]. Moreover, the values for the negative logarithm of the EC50 (pEC50) in assay [3], in assay [10] and in [13] were 6.40, 3.90 and 7.18, respectively. Also, the outcome in [6] was inactive.

With `O=C(c1ccccn1)c1conc1-c1c(Cl)cccc1Cl`, the Activity in assay [1] stood at 81%; in assay [31], 21%; in assay [19], 25%. The compound further showed a pEC50 in [3] of 6.00.

The compound `COC(=O)c1ccccc1-n1cccc1C(=O)C(Cl)(Cl)Cl` gave a pEC50 in assay [3] of 5.41. Also, the Activity in assay [32] was found to be 76%; in [19] it was 20%; in assay [33], 33%.
